This is an account of results in ChEMBL document CHEMBL1926518, “Synthesis of macrolones with central piperazine ring in the linker and its influence on antibacterial activity” (2011).

Common to all, as to type: functional
Test [1] has as its system Streptococcus pyogenes. The experiment in a line: Antibacterial activity against inducible macrolide, licosamide and streptogramin-resistant Streptococcus pyogenes Finland 11 by broth microdilution technique. The essentials:
(§1)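 MICs were determined by CLSI broth microdilution, with double dilutions of compound. In the streptococcal medium, 5% horse serum replaced lysed blood. Streptococci were grown on Columbia agar with 5% sheep blood before testing. Results are given in µg/mL.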
For orientation: In broth dilution the organism is exposed to a series of concentrations in liquid medium.

In test [2] the test system is Streptococcus pneumoniae. The experiment in a line: Antibacterial activity against erythromycin-sensitive Streptococcus pneumoniae SP030 by broth microdilution technique. The gist of the method: (§2)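 Streptococcal MICs by CLSI broth microdilution with doubling dilutions, but with 5% horse serum in the medium in place of lysed blood. Before testing, strains were grown on Columbia agar with 5% sheep blood. Values reported in µg/mL.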

Test [3] deals with Streptococcus pneumoniae. The experiment in a line: Antibacterial activity against efflux-mediated macrolide-resistant Streptococcus pneumoniae Ci137 by broth microdilution technique. The essentials: as §1
The subject of test [4] is Staphylococcus aureus. As to the kind of experiment: Antibacterial activity against efflux-mediated macrolide-resistant Staphylococcus aureus PK1 by broth microdilution technique. The essentials: (§3)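 MICs were determined by CLSI broth microdilution, with double dilutions of compound. Staphylococci were grown on Mueller–Hinton agar before testing. Results are given in µg/mL.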

For test [5], the system named is Streptococcus pyogenes. The experiment in a line: Antibacterial activity against erythromycin-sensitive Streptococcus pyogenes 3565 by broth microdilution technique. The gist of the method: as §2
Test [6] deals with Streptococcus pneumoniae. The experiment in a line: Antibacterial activity against inducible macrolide-resistant, constitutive licosamide and streptogramin-resistant Streptococcus pneumoniae 134 GR-Micro by broth microdilution technique. The gist of the method: as §1
The subject of test [7] is Staphylococcus aureus. As to the kind of experiment: Antibacterial activity against erythromycin-sensitive Staphylococcus aureus ATCC 13709 by broth microdilution technique. The essentials: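 MIC by broth microdilution per CLSI guidelines with doubling dilutions of compounds. Before testing, staphylococci were grown on Mueller–Hinton agar. Values reported in µg/mL.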

For test [8], the system named is Streptococcus pyogenes. The experiment in a line: Antibacterial activity against constitutive macrolide, licosamide and streptogramin-resistant Streptococcus pyogenes 166 GR-Micro by broth microdilution technique. The gist of the method:
as §1

The subject of test [9] is Staphylococcus aureus. As to the kind of experiment: Antibacterial activity against inducible macrolide, licosamide and streptogramin-resistant Staphylococcus aureus 90256/97 by broth microdilution technique. The gist of the method:
as §3

The test system of test [10] is Streptococcus pneumoniae. The experiment in a line: Antibacterial activity against constitutive macrolide, licosamide and streptogramin-resistant Streptococcus pneumoniae 58 Spain by broth microdilution technique. The gist of the method: as §1
Test [11] relates to Staphylococcus aureus. The experiment in a line: Antibacterial activity against constitutive macrolide, licosamide and streptogramin-resistant Staphylococcus aureus PK2 by broth microdilution technique. The essentials: as §3
Test [12] has as its system Streptococcus pyogenes. The experiment in a line: Antibacterial activity against efflux-mediated macrolide-resistant Streptococcus pyogenes 3 Finland by broth microdilution technique. The essentials:
as §1

Another test relates to Moraxella catarrhalis. As to the kind of experiment: Antibacterial activity against Moraxella catarrhalis ATCC 23246 by broth microdilution technique. The gist of the method:
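MIC by broth microdilution per CLSI guidelines with doubling dilutions of compounds. Before testing, organisms were grown on Columbia agar with 5% sheep blood. Values reported in µg/mL.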

The subject of a further test is Haemophilus influenzae. The experiment in a line: Antibacterial activity against Haemophilus influenzae ATCC 49247 by broth microdilution technique. The essentials:
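MIC by broth microdilution per CLSI guidelines with doubling dilutions of compounds. Before testing, organisms were grown on Mueller-Hinton chocolate agar. Values reported in µg/mL.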

Converted amounts (≈) assume the structure as drawn.

For the molecule `CCOC(=O)c1cn(CC)c2ccc(/C=C/CN3CCNCC3)cc2c1=O`, the MIC is greater than 64 µg/mL with Streptococcus pyogenes [1]; 64 µg/mL (≈ 173 µM) against Streptococcus pneumoniae [2]; greater than 64 µg/mL against Streptococcus pneumoniae [3]; greater than 64 µg/mL in the test with Staphylococcus aureus [4]; greater than 64 µg/mL in the test on Streptococcus pyogenes [5]; greater than 64 µg/mL against Streptococcus pneumoniae [6]. Moreover, the MIC against Staphylococcus aureus [7], against Streptococcus pyogenes [8], against Staphylococcus aureus [9], in the test on Streptococcus pneumoniae [10], against Staphylococcus aureus [11] and against Streptococcus pyogenes [12] was greater than 64 µg/mL each time. The MIC against Moraxella catarrhalis and with Haemophilus influenzae was greater than 64 µg/mL each time.

On to `CCOC(=O)c1cn(CC)c2ccc(/C=C/CN3CCN(C(=O)OC(C)(C)C)CC3)cc2c1=O`, for which the MIC against Streptococcus pyogenes [1] is greater than 64 µg/mL; against Streptococcus pneumoniae [2], 64 µg/mL (≈ 136 µM); in the test with Streptococcus pneumoniae [3], greater than 64 µg/mL; against Staphylococcus aureus [4], greater than 64 µg/mL; against Streptococcus pyogenes [5] it was greater than 64 µg/mL; against Streptococcus pneumoniae [6] it was greater than 64 µg/mL. Besides, the MIC in the test with Staphylococcus aureus [7], against Streptococcus pyogenes [8], in the test with Staphylococcus aureus [9], in the test on Streptococcus pneumoniae [10], in the test with Staphylococcus aureus [11] and in the test on Streptococcus pyogenes [12] was greater than 64 µg/mL in each case. Besides, the MIC in the test with Moraxella catarrhalis and against Haemophilus influenzae was greater than 64 µg/mL each time.

On to `CC[C@H]1OC(=O)[C@H](C)[C@@H](O[C@H]2C[C@@](C)(OC)[C@@H](O)[C@H](C)O2)[C@H](C)[C@@H](O[C@@H]2O[C@H](C)C[C@H](N(C)C)[C@H]2O)[C@](C)(O)C[C@@H](C)CN(C)[C@H](C)[C@@H](O)[C@]1(C)O` [AZITHROMYCIN], for which the MIC in the test on Streptococcus pyogenes [1] was 16 µg/mL (≈ 21.4 µM); against Streptococcus pneumoniae [2], no more than 0.125 µg/mL; in the test on Streptococcus pneumoniae [3], 8 µg/mL (≈ 10.7 µM); with Staphylococcus aureus [4], greater than 64 µg/mL; in the test on Streptococcus pyogenes [5] it was no more than 0.125 µg/mL; against Streptococcus pneumoniae [6], greater than 64 µg/mL. The MIC was 0.5 µg/mL (≈ 0.668 µM) in the test with Staphylococcus aureus [7]; greater than 64 µg/mL against Streptococcus pyogenes [8]; greater than 64 µg/mL with Staphylococcus aureus [9]; greater than 64 µg/mL in the test on Streptococcus pneumoniae [10]; greater than 64 µg/mL in the test on Staphylococcus aureus [11]; 8 µg/mL (≈ 10.7 µM) in the test on Streptococcus pyogenes [12]. Besides, the results for the MIC with Moraxella catarrhalis and against Haemophilus influenzae were no more than 0.125 µg/mL and 1 µg/mL (≈ 1.34 µM), respectively.
